Results pooled from the literature.
Lines come from different studies, so protocols differ.
CNR1: Cannabinoid receptor 1 (CNR1, Homo sapiens, UniProt P21554)
HTR2A: 5-hydroxytryptamine receptor 2A (HTR2A, Homo sapiens, UniProt P28223)
SRD5A1: 3-oxo-5-alpha-steroid 4-dehydrogenase 1 (SRD5A1, Homo sapiens, UniProt P18405)

| Structure (SMILES) | target | test | system | conditions | inhibition [%] |
| --- | --- | --- | --- | --- | --- |
| NC/C(=C\F)COc1cccc(Cn2c(=S)[nH]c(=O)c3[nH]cnc32)c1 | CNR1 | ligand displacement, radioligand |  | 10 µM | < 50 |
| CCN1/C(=C/C(C)=O)Sc2ccc(F)cc21 | CNR1 | ligand displacement, radioligand |  | 10 µM | 0 |
| COc1cc2c3c(c1OC)-c1c(OC)ccc(NC(C)=O)c1CC3N(C)CC2 (stereo not shown) | HTR2A | ligand displacement, radioligand |  | 10 µM | 9 |
| Cc1cc(F)cc2c(CCC(=O)N[C@@H]3C(=O)NC[C@H]3O)c(-c3ccc(F)cc3)[nH]c12 | Endothelin-1 receptor (EDNRA, Homo sapiens, UniProt P25101) | cell-free assay |  | 10 µM | -19 |
| O=C(O)/C=C/c1ccc(O)c(O)c1 | SRD5A1 | enzyme activity in cells, inhibitor | HaCaT | 50 µM | 6.07 |
| COc1cc2c3c(c1OC)-c1c(OC)ccc(-c4ccc(C#N)cc4)c1CC3N(C)CC2 (stereo not shown) | HTR2A | ligand displacement, radioligand |  | 10 µM | 34 |
| COC(=O)C=Cc1ccc(OC(C)=O)c(OC(C)=O)c1 | SRD5A1 | enzyme activity in cells, inhibitor | HaCaT | 50 µM | 25.1 |
| Cc1cc(O)c(-c2ccc([C@@H](C)CN(C)C)cc2)c2c1[nH]c(=O)c1sccc12 | Serine/threonine-protein kinase A-Raf (ARAF, Homo sapiens, UniProt P10398) | enzyme activity, inhibitor |  | 0.1 µM, lysate | -26 |
| C#Cc1cc(-c2cc(Nc3nc(N[C@@H](C)c4ccc(F)cn4)ncc3Cl)n[nH]2)ccc1C=O | Cytoplasmic tyrosine-protein kinase BMX (BMX, Homo sapiens, UniProt P51813) | enzyme activity, inhibitor |  | 0.2 µM | 70.8 |
| COc1cc(C=CC(=O)O)ccc1OC(C)=O | SRD5A1 | enzyme activity in cells, inhibitor | HaCaT | 50 µM | 18.6 |
